Assay results taken from ChEMBL document CHEMBL1128432, “Structure-activity relationships for inhibition of type 1 and 2 human 5 alpha-reductase and human adrenal 3 beta-hydroxy-delta 5-steroid dehydrogenase/3-keto-delta 5-steroid isomerase by 6-azaandrost-4-en-3-ones: optimization of the C17 substituent” (J Med Chem, 1995).

Assays:
[1] = biological target: T1, 3-oxo-5-alpha-steroid 4-dehydrogenase 2 (Homo sapiens, UniProt P31213); experiment: Inhibitory activity measured on human steroid 5-alpha-reductase type 2
T1 sequence (P31213 whole entry): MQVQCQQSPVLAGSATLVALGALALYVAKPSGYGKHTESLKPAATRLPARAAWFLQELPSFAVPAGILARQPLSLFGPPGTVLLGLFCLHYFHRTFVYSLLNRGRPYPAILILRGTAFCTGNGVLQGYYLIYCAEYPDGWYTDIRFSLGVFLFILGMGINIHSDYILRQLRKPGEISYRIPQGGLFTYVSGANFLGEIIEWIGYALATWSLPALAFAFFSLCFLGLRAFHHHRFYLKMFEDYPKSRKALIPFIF

[2] = Inhibition of recombinant human adrenal 3-beta-hydroxy-delta-5-steroid dehydrogenase
[3] = biological target: T2, 3-oxo-5-alpha-steroid 4-dehydrogenase 1 (Homo sapiens, UniProt P18405); experiment: Inhibition of recombinant steroid 5-alpha-reductase type I
T2 sequence (P18405 whole entry): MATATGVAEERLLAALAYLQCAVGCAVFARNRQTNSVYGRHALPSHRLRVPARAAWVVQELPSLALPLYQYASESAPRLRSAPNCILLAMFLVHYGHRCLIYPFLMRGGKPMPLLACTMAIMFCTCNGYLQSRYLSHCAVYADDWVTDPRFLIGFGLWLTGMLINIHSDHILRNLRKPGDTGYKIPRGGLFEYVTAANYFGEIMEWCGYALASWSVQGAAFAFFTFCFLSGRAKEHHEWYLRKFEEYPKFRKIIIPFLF

[4] = Bioavailability in dog (Beagle) at t1/2 (dose 5 mg/kg i.v.); type: ADME, organism-based, Canis lupus familiaris; conditions: in vivo, iv
How it was run: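 Male beagles dosed intravenously (5 mg/kg for these lines), 2–5 animals. Blood half-life measured in hours after iv dosing; % bioavailability reported alongside.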

Rattus norvegicus = experiment: % reduction in prostate weight when compared with T-treated controls was measured in castrated rat at 10 mg/kg/day po administration; type: functional, Prostate gland
How it was run: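 Castrated male rats, 8 per group, given 10 mg/kg/day orally alongside testosterone. The readout is ventral prostate weight reduction versus testosterone-treated controls, expressed relative to finasteride run as an internal standard in each experiment.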

[5] = biological target: T3, 3-oxo-5-alpha-steroid 4-dehydrogenase 2 (Rattus norvegicus, UniProt P31214); experiment: Inhibitory activity was measured on rat Steroid 5-alpha-reductase type 2
T3 sequence (P31214 whole entry): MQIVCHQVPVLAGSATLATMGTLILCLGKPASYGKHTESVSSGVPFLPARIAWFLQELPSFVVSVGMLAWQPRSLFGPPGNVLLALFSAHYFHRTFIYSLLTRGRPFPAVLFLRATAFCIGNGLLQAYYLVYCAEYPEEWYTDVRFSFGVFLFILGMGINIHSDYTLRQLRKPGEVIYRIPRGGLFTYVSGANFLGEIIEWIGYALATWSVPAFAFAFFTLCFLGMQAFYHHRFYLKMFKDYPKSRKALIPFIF
How it was run: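 Recombinant rat type 2 5α-reductase, assayed by the same procedure as the human type 2 assay, with changes specific to the rat enzymes.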

[6] = biological target: T4, 3-oxo-5-alpha-steroid 4-dehydrogenase 1 (Rattus norvegicus, UniProt P24008); experiment: (§1) Inhibition of recombinant Steroid 5-alpha-reductase type I was evaluated as binding affinity of the compound
T4 sequence (P24008 whole entry): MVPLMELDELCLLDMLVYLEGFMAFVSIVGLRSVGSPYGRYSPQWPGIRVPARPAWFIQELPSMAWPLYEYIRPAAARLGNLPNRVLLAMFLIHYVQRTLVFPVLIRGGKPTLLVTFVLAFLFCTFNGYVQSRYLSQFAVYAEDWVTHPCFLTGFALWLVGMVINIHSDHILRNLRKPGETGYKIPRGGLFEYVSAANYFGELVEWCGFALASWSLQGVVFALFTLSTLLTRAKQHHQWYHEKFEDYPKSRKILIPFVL

[7] = Plasma half life in beagles after iv administration.; conditions: beagle, dog
[8] = Inhibition of […] rat adrenal 3-beta-hydroxy-delta-5-steroid dehydrogenase
How it was run: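 Rat adrenal microsomes from homogenization and differential centrifugation. Started with 8 nM [3H]DHEA, stopped at 15 min with ethanol, and androstenedione measured by radio-HPLC. Kiapp from nonlinear regression, converted to Ki with Km 21 nM.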

[9] = biological target: T4, 3-oxo-5-alpha-steroid 4-dehydrogenase 1; experiment: Inhibition of recombinant Steroid 5-alpha-reductase type I was evaluated as binding affinity (in vitro)
[10] = biological target: T2, 3-oxo-5-alpha-steroid 4-dehydrogenase 1; experiment: as §1
[11] = 4 mg/kg, in the assay text read “dose 4 mg/kg i.v.” for “dose 5 mg/kg i.v.”

| Compound | IC50 [1] | Ki [2] | Ki [3] | further results |
| --- | --- | --- | --- | --- |
| CC(C)(C)c1cc(NC(=O)[C@H]2CCC3C4CNC5=CC(=O)CC[C@]5(C)C4CC[C@@]32C)cc(C(C)(C)C)c1 (stereo partly specified) | < 0.1 nM | 7.8 nM | 8 nM | – |
| CC(C)(C)c1ccc(C(F)(F)F)cc1NC(=O)[C@H]1CCC2C3CNC4=CC(=O)CC[C@]4(C)C3CC[C@@]21C (stereo partly specified) | < 0.1 nM | 1600 nM | 8.8 nM | bioavailability [4, 11]: 67%; Reduction in prostate weight (Rattus norvegicus): 100%; Ki [5]: 0.17 nM; Ki [6]: 0.1 nM; half-life [7]: 8.8 h; Ki [8]: 140 nM |
| C[C@]12CCC(=O)C=C1NCC1C2CC[C@@]2(C)C1CC[C@@H]2C(=O)Nc1ccccc1 (stereo partly specified) | – | 10 nM | 240 nM | – |
| CC(C)(C)c1ccc(-c2ccc(C(F)(F)F)cc2NC(=O)[C@H]2CCC3C4CNC5=CC(=O)CC[C@]5(C)C4CC[C@@]32C)cc1 (stereo partly specified) | 0.5 nM | 19 nM | 1100 nM | – |
| CC(C)(C)c1ccc(C2(NC(=O)[C@H]3CCC4C5CNC6=CC(=O)CC[C@]6(C)C5CC[C@@]43C)CCCC2)cc1 (stereo partly specified) | < 0.1 nM | 1500 nM | 3 nM | – |
| CC(C)(C)c1ccc(Br)cc1NC(=O)[C@H]1CCC2C3CNC4=CC(=O)CC[C@]4(C)C3CC[C@@]21C (stereo partly specified) | < 0.1 nM | 820 nM | 4.2 nM | – |
| C[C@]12CCC(=O)C=C1NCC1C2CC[C@@]2(C)C1CC[C@@H]2C(=O)NC1(c2ccc(Cl)cc2)CCCC1 (stereo partly specified) | < 0.1 nM | 1600 nM | 6.8 nM | bioavailability ([4]; 5 mg/kg): 79%; Reduction in prostate weight (Rattus norvegicus): 130%; Ki [9]: 0.07 nM; Ki [5]: 0.12 nM; half-life [7]: 12 h; Ki [8]: 97 nM |
| CC(C)(C)c1cc(Br)ccc1NC(=O)[C@H]1CCC2C3CNC4=CC(=O)CC[C@]4(C)C3CC[C@@]21C (stereo partly specified) | < 0.1 nM | 390 nM | 5.3 nM | – |
| C[C@]12CCC(=O)C=C1NCC1C2CC[C@@]2(C)C1CC[C@@H]2C(=O)Nc1cc(C(F)(F)F)ccc1C(F)(F)F (stereo partly specified) | < 0.1 nM | 300 nM | 4 nM | bioavailability [4, 11]: 100%; Reduction in prostate weight (Rattus norvegicus): 130%; Ki [5]: 1.1 nM; Ki [6]: 0.27 nM; half-life [7]: 31 h; Ki [8]: 50 nM |
| CC(C)(C)c1ccc(-c2ccc(Cl)cc2)cc1NC(=O)[C@H]1CCC2C3CNC4=CC(=O)CC[C@]4(C)C3CC[C@@]21C (stereo partly specified) | < 0.1 nM | 1200 nM | 3.4 nM | – |
| C[C@]12C=CC(=O)NC1CCC1C2CC[C@@]2(C)C1CC[C@@H]2C(=O)NC1(c2ccc(Cl)cc2)CCCC1 (stereo partly specified) | < 0.1 nM | 9000 nM | – | IC50 [10]: 0.9 nM |
| CC1=C2NCC3C(CC[C@@]4(C)C3CC[C@@H]4C(=O)Nc3cc(C(F)(F)F)ccc3C(C)(C)C)[C@@]2(C)CCC1=O (stereo partly specified) | < 0.1 nM | 200 nM | 0.5 nM | – |
| CC1=C2NCC3C(CC[C@@]4(C)C3CC[C@@H]4C(=O)Nc3cc(C(F)(F)F)ccc3C(F)(F)F)[C@@]2(C)CCC1=O (stereo partly specified) | < 0.1 nM | 19 nM | 0.2 nM | – |
| C[C@]12CCC(C(=O)O)=CC1=CCC1C2CC[C@@]2(C)C1CC[C@@H]2C(=O)NC1(c2ccc(Cl)cc2)CCCC1 (stereo partly specified) | < 0.1 nM | 280 nM | – | IC50 [10]: 60 nM |
| CC(C)(C)c1ccc(Cl)cc1NC(=O)[C@H]1CCC2C3CNC4=CC(=O)CC[C@]4(C)C3CC[C@@]21C (stereo partly specified) | < 0.1 nM | 760 nM | 7.5 nM | – |
| CC(C)(C)c1ccc(-c2ccccc2)cc1NC(=O)[C@H]1CCC2C3CNC4=CC(=O)CC[C@]4(C)C3CC[C@@]21C (stereo partly specified) | < 0.1 nM | 830 nM | 4.6 nM | – |
| CC(C)(C)c1ccc(-c2ccc(C(C)(C)C)c(NC(=O)[C@H]3CCC4C5CNC6=CC(=O)CC[C@]6(C)C5CC[C@@]43C)c2)cc1 (stereo partly specified) | < 0.1 nM | 8900 nM | 1.3 nM | – |
| CC(C)(C)c1ccc(C2(NC(=O)[C@H]3CCC4C5CNC6=CC(=O)CC[C@]6(C)C5CC[C@@]43C)CCCCC2)cc1 (stereo partly specified) | < 0.1 nM | 2200 nM | 1.5 nM | – |
| CC(C)(C)c1ccc(C2(NC(=O)[C@H]3CCC4C5CNC6=CC(=O)CC[C@]6(C)C5CC[C@@]43C)CCCCCC2)cc1 (stereo partly specified) | < 0.1 nM | 1500 nM | 3.6 nM | – |
| CC(C)(C)c1ccccc1NC(=O)[C@H]1CCC2C3CNC4=CC(=O)CC[C@]4(C)C3CC[C@@]21C (stereo partly specified) | 0.2 nM | 85 nM | 27 nM | – |
| C[C@]12CCC(=O)C=C1NCC1C2CC[C@@]2(C)C1CC[C@@H]2C(=O)Nc1cc(C(F)(F)F)cc(C(F)(F)F)c1 (stereo partly specified) | 0.2 nM | 58 nM | 26 nM | – |
| CC(C)(C)c1ccc(C(C)(C)C)c(NC(=O)[C@H]2CCC3C4CNC5=CC(=O)CC[C@]5(C)C4CC[C@@]32C)c1 (stereo partly specified) | < 0.1 nM | 500 nM | 5 nM | – |
| C[C@]12CCC(=O)C=C1NCC1C2CC[C@@]2(C)C1CC[C@@H]2C(=O)NC1(c2ccc(Cl)cc2Cl)CC1 (stereo partly specified) | < 0.1 nM | 130 nM | 6.7 nM | – |
| C[C@]12CCC(=O)C=C1NCC1C2CC[C@@]2(C)C1CC[C@@H]2C(=O)NC1(c2ccc(Cl)cc2)CCCCC1 (stereo partly specified) | < 0.1 nM | 1800 nM | 3.1 nM | – |
| C[C@]12CC[C@H]3[C@@H](CNC4=C(Cl)C(=O)CC[C@@]43C)[C@@H]1CC[C@@H]2C(=O)Nc1c(C(F)(F)F)cccc1C(F)(F)F (stereo in doubt; 25) | – | 370 nM | 0.6 nM | – |
| C[C@]12CC[C@H]3[C@@H](CNC4=C(Cl)C(=O)CC[C@@]43C)[C@@H]1CC[C@@H]2C(=O)Nc1cc(C(F)(F)F)ccc1C(F)(F)F (stereo in doubt; 27) | < 0.1 nM | 160 nM | 0.2 nM | – |
| CC(C)(C)NC(=O)[C@H]1CC[C@H]2[C@@H]3CC=C4C=C(C(=O)O)CC[C@]4(C)[C@H]3CC[C@]12C [EPRISTERIDE] | – | 160 nM | – | IC50 [10]: 1600 nM |
| CC(C)(C)NC(=O)[C@H]1CC[C@H]2[C@@H]3CC[C@H]4NC(=O)C=C[C@]4(C)[C@H]3CC[C@]12C [FINASTERIDE] | – | 11000 nM | – | Ki [9]: 6.8 nM; IC50 [5]: 0.28 nM; half-life [7]: 4.2 h; Ki [8]: 150 nM |
